# The RNAGym collection of RNA variant scans (doi:10.1126/science.aae0568)
# This sample holds only a part of the variants without activity.
# B1: tRNA (parent)
# chain: GUUCCGUUGGCGUAAUGGUAACGCGUCUCCCUCCUAAGGAGAAGACUGCGGGUUCGAGUCCCGUACGGAACG
# Variants of: B1
# Test: yeast fitness relative to wild type (ratio to wild type); higher = fitter; tRNA-Arg(CCU), competitive growth, 37 C, YPD
# Method in brief: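 For this measurement, the tRNA-Arg(CCU) gene was varied by chemical synthesis at a 3% per-site mutation rate across 69 sites, and each variant was placed at the native genomic locus in Saccharomyces cerevisiae. The pooled strains went through a 24-hour competition in YPD at 37°C in six parallel replicates, with amplicons from start and end populations read by 100-nucleotide paired-end sequencing. Darwinian fitness relative to wild type followed from the change in each genotype's frequency. Genotypes needed ≥ 100 starting reads, and estimates < 0.5 were set to 0.5.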
row,Variant,yeast fitness
1,U3A A21G C31A G48C,≤ 0.5
2,U3A A21U A65U,≤ 0.5
3,U3A A57C,0.714
4,U3A A36G G56A A65C A69C,≤ 0.5
5,U3A A20C U32A A65U,≤ 0.5
6,U3A A15G U35C G52A G58C C66U,≤ 0.5
7,U3A A14U C62U,0.79
8,U3A A70C,0.988
9,U3A A70U,0.86
10,U3A A20C U32A A70G,≤ 0.5
11,U3A A14G G23C A65C,≤ 0.5
12,U3A C4A U16A A36C G48A G67A,≤ 0.5
13,U3A C4U U7A C24U,≤ 0.5
14,U3A C4A U16A C30G U53C G67A,0.604
15,U3A C4A U16A C30G U53C G67U,≤ 0.5
16,U3A C4U C29G,≤ 0.5
17,U2G U28G A45C G63C,≤ 0.5
18,U3A A20U A37G,0.608
19,U3A A15G U19A G41A,≤ 0.5
20,U3A C4U G25C G48A,≤ 0.5
21,U3A A40C U47A G68C,≤ 0.5
22,U3A C4U G10C C33G G52C,≤ 0.5
23,U3A A20U C49U,0.531
24,U3A C4A A20C C29A C66U,≤ 0.5

row,Variant,yeast fitness
1,U3A A57G A69U,0.983
2,U3A A15C C66U,0.659
3,U3A A21G G23C A36U C60A,≤ 0.5
4,U3A A15U C34U G48A C60U,≤ 0.5
5,U3A A36G,0.868
6,U3A A40G A57C A69C,≤ 0.5
7,U3A A21G C33G C34G,≤ 0.5
8,U3A A21C G25U A43C,≤ 0.5
9,U3A C4G G6A U26G A70U,≤ 0.5
10,U3A A15U U28G C55A A70U,0.779
11,U3A A40U A70G,0.597
12,U3A A21C C24G C62U,0.526
13,U3A C4U A70G,0.59
14,U3A A21U G23C A43C,≤ 0.5
15,U3A A14C A20C U28A C29G U32C G39A A57C,≤ 0.5
16,U3A C4G U59A A65C A70C,≤ 0.5
17,U3A C4A U8C C29G A37C A70C,≤ 0.5
18,U3A A37G G41A,≤ 0.5
19,U3A A14U C46U U53A,≤ 0.5
20,U3A C4U C11A U53A A65U,≤ 0.5
21,U3A A14C C46U,≤ 0.5
22,U3A A14C C46G,≤ 0.5
23,U2G U26G,0.693
24,U3A C4U U13A A36U C66U,0.641

row,Variant,yeast fitness
1,U3A A42C C61A,≤ 0.5
2,U3A A21G C66U A70C,0.794
3,U3A A43G,0.919
4,U3A A40G C55G,0.813
5,U3A A21G C46A,0.695
6,U3A A14C C34A G52A A70G,0.673
7,U3A A21G U28A A42C A57G C66A,0.733
8,U2G U64C,0.841
9,U3A A45C C62G,≤ 0.5
10,U3A C4U A37G A40U,≤ 0.5
11,U3A A42G C66U,0.595
12,U3A C4U A43G,0.579
13,U3A C4A A20C C29A,≤ 0.5
14,U2G U54C C62G A70U,≤ 0.5
15,U3A A14C A37C,≤ 0.5
16,U3A C4A U8C C29G C33G A42G G48A,≤ 0.5
17,U3A A37C A45C,0.6
18,U3A A37C,0.796
19,U3A A37U,0.754
20,U3A A37G,0.887
21,U3A C4A U16G G58C,≤ 0.5
22,U3A A37C A43C,≤ 0.5
23,U3A A21C C24G C61U,≤ 0.5
24,U3A A21C C24G G63A,≤ 0.5

row,Variant,yeast fitness
1,U3A A15G U47G,0.794
2,U3A A21C C24G C62G A70G,≤ 0.5
3,U3A A14U,0.731
4,U3A A36U U53G,0.619
5,U3A A14G C24G C29A G50C A57C,≤ 0.5
6,U3A A37U C66A,≤ 0.5
7,U3A A15C U16C C66U,≤ 0.5
8,U3A C4U U7A C24U U35C C49U C61G,≤ 0.5
9,U3A C4A U16A C30G U53C C66U A70G,≤ 0.5
10,U3A A14G A15U A36U G39C A40U C49U C55A,0.612
11,U3A A21U U28A A42C A57G C66A,≤ 0.5
12,U3A A20C U32A C62U G63A,0.572
13,U2G U32C,0.867
14,U2G U32G,0.68
15,U3A A45U A69U,0.788
16,U3A C4U U7A C24U C60U,≤ 0.5
17,U3A A21U C49A,≤ 0.5
18,U2G U28G U59A,≤ 0.5
19,U3A A15U G23C C27U G52A,0.64
20,U2G U35A A40U A57U,≤ 0.5
21,U3A C5A C29A G68A,≤ 0.5
22,U3A A15G U35C G52A,0.525
23,U3A A42G U53A,≤ 0.5
24,U3A A21G A45G A69C,0.726

row,Variant,yeast fitness
1,U3A C4G U8A G50A A57C A70U,0.548
2,U3A A21C C24G,0.507
3,U3A A45G,1
4,U3A A45C,0.88
5,U3A A15U,0.695
6,U3A A37U A42G,≤ 0.5
7,U3A A15C U47C,≤ 0.5
8,U3A A40G C49U,0.54
9,U3A A15C C22G U32C G41A,≤ 0.5
10,U3A A14G C24G A42C,0.54
11,U3A A14G A15G A20U A37G G41A,0.525
12,U3A A20C A21G C61A,0.514
13,U3A C5A A65U,≤ 0.5
14,U3A A21C A36U G58A,≤ 0.5
15,U3A A20C U32A,≤ 0.5
16,U2G U28G G68C,≤ 0.5
17,U3A A20G C24U C55G C61U,≤ 0.5
18,U3A A21U,0.71
19,U3A A21G,0.926
20,U3A A21C,0.768
21,U3A C4G G9A C11G U53A C66U,≤ 0.5
22,U3A A20G,1
23,U3A A20U,0.834
24,U3A C4U U7A C24U C46G A65G,≤ 0.5

row,Variant,yeast fitness
1,U2G U47C,0.992
2,U3A C4U U13A A36U C62A C66U,≤ 0.5
3,U3A A36G A70C,0.991
4,U3A A40G,0.888
5,U3A A40C,0.635
6,U3A A14G G23C U32A G52C,≤ 0.5
7,U3A A21C C49G,≤ 0.5
8,U3A A42C,0.72
9,U3A A42G,0.73
10,U3A A14G G58C,0.753
11,U3A A20G A36C G51C,≤ 0.5
12,U2G U59A,0.851
13,U2G U59C,0.848
14,U2G U35C,0.72
15,U3A C4U G25C G58C,≤ 0.5
16,U2G U32G A42U,≤ 0.5
17,U3A C4U U7A C24U A42U G58A C62U G63A,≤ 0.5
18,U3A A14U A37G A57C,≤ 0.5
19,U3A A20G A43U C55G C61U,≤ 0.5
20,U3A C4A U19C C27U C46A C62G A69U,≤ 0.5
21,U3A A20G C22U G44C,≤ 0.5
22,U3A C4U G44C,0.638
23,U3A A69C,0.919
24,U3A A45U C46G G52A G68C,≤ 0.5

row,Variant,yeast fitness
1,U3A A20G G44A C49A U59A,≤ 0.5
2,U2G U28A U32C C49G G52A,≤ 0.5
3,U3A A37U G38C,≤ 0.5
4,U3A A40U G56A,≤ 0.5
5,U3A C4A U16A C30G U53C C66A,≤ 0.5
6,U3A A43C C46A G48C,0.57
7,U3A A43U C49U,0.69
8,U3A A21C C24G C49U A65C,≤ 0.5
9,U3A A20U C29G C49G G63C,≤ 0.5
10,U3A A15G U19A G41A G50A,≤ 0.5
11,U3A C4G C60G G67A,≤ 0.5
12,U3A A21C A36U,≤ 0.5
13,U3A C4A U8C C31U A37U G48C C66U,≤ 0.5
14,U3A A36G C66U,0.666
15,U3A C4U C11U G48C,0.532
16,U3A A45G G67C,0.628
17,U2G U28A C33U C46G,≤ 0.5
18,U3A A37G A42G G50A C55U U64C,≤ 0.5
19,U3A C4A U8C C30U A45C G52C,≤ 0.5
20,U3A A14U A57U,≤ 0.5
21,U2G U53A,0.532
22,U3A A20G G56A,0.707
23,U3A A14G G23C A70C,0.573
